Source: ChEMBL document CHEMBL5058577, “EUbOPEN Chemogenomics Library 2 (Multiplex)” (2022)

System: Fibroblast
Experiment: Multiplex assay against human fibroblast
Type: toxicity, cell-based
How it was run: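 Live cells were stained at seeding with Hoechst33342, BioTracker Green Microtubule Cytoskeleton Dye, MitoTracker Red and Annexin V Alexa Fluor 680. Following compound addition, they were imaged on a CQ1 microscope at 37°C and 5% CO2 and gated by CellPathfinder machine learning into Hoechst high-intensity objects or normal cells, with normal cells split into healthy, pyknosed or fragmented nuclei and pyknosed cells into mitotic or apoptotic. Tubulin, mitochondrial-mass and membrane-permeability phenotypes are per cents of healthy-nucleus cells.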

[1] = 12 h, 1 µM, compound concentration 1 uM, replicate 1
[2] = 12 h, 1 µM, compound concentration 1 uM, replicate 2
[3] = 12 h, 10 µM, compound concentration 10 uM, replicate 1
[4] = 12 h, 10 µM, compound concentration 10 uM, replicate 2
[5] = 24 h, 1 µM, compound concentration 1 uM, replicate 1
[6] = 24 h, 1 µM, compound concentration 1 uM, replicate 2
[7] = 24 h, 10 µM, compound concentration 10 uM, replicate 1
[8] = 24 h, 10 µM, compound concentration 10 uM, replicate 2
[9] = 48 h, 1 µM, compound concentration 1 uM, replicate 1
[10] = 48 h, 1 µM, compound concentration 1 uM, replicate 2
[11] = 48 h, 10 µM, compound concentration 10 uM, replicate 1
[12] = 48 h, 10 µM, compound concentration 10 uM, replicate 2

With `C[C@H](N)COC(=O)[C@@H](CCCCN)NC(=O)Cc1c(-c2ccc3ccccc3c2)[nH]c2c1ccc1ccccc12` the “Population Apoptotic (%)” value [1] was 32%, the “Population Fragmented Nuclei (%)” value [1] was 18% and the “Population Healthy Nuclei (%)” value [1] was 65%. The “Population Hoechst High Intensity Objects (%)” value [1] was 1%, the “Population Membrane Permeable-Phenotype (%)” value [1] was 0% and the “Population Mitochondria Different-Phenotype (%)” value [1] was 7%. The “Population Mitotic Cells (%)” value [1] was 67%, the “Population Normal (%)” value [1] was 98% and the “Population Pyknosed Nuclei (%)” value [1] was 15%. The “Population Tubulin-Different-Phenotype (%)” value [1] was 32%, the “Total Cell Count” value [1] was 179 and the “Population Apoptotic (%)” value [2] was 50%. For the same compound, the “Population Fragmented Nuclei (%)” value [2] was 25%, the “Population Healthy Nuclei (%)” value [2] was 51% and the “Population Hoechst High Intensity Objects (%)” value [2] was 4%. The “Population Membrane Permeable-Phenotype (%)” value [2] was 5%, the “Population Mitochondria Different-Phenotype (%)” value [2] was 4% and the “Population Mitotic Cells (%)” value [2] was 50%. The “Population Normal (%)” value [2] was 95%, the “Population Pyknosed Nuclei (%)” value [2] was 23% and the “Population Tubulin-Different-Phenotype (%)” value [2] was 36%. The “Total Cell Count” value [2] was 170, the “Population Apoptotic (%)” value [3] was 43% and the “Population Fragmented Nuclei (%)” value [3] was 13%. For the same compound, the “Population Healthy Nuclei (%)” value [3] was 69%, the “Population Hoechst High Intensity Objects (%)” value [3] was 2% and the “Population Membrane Permeable-Phenotype (%)” value [3] was 1%. For the same compound, the “Population Mitochondria Different-Phenotype (%)” value [3] was 8%, the “Population Mitotic Cells (%)” value [3] was 56% and the “Population Normal (%)” value [3] was 97%. The “Population Pyknosed Nuclei (%)” value [3] was 16%, the “Population Tubulin-Different-Phenotype (%)” value [3] was 33% and the “Total Cell Count” value [3] was 183. The “Population Apoptotic (%)” value [4] was 62%, the “Population Fragmented Nuclei (%)” value [4] was 32% and the “Population Healthy Nuclei (%)” value [4] was 50%. The “Population Hoechst High Intensity Objects (%)” value [4] was 7%, the “Population Membrane Permeable-Phenotype (%)” value [4] was 5% and the “Population Mitochondria Different-Phenotype (%)” value [4] was 6%. For the same compound, the “Population Mitotic Cells (%)” value [4] was 37%, the “Population Normal (%)” value [4] was 92% and the “Population Pyknosed Nuclei (%)” value [4] was 17%. The “Population Tubulin-Different-Phenotype (%)” value [4] was 47%, the “Total Cell Count” value [4] was 167 and the “Population Apoptotic (%)” value [5] was 53%. For the same compound, the “Population Fragmented Nuclei (%)” value [5] was 16%, the “Population Healthy Nuclei (%)” value [5] was 66% and the “Population Hoechst High Intensity Objects (%)” value [5] was 3%. For the same compound, the “Population Membrane Permeable-Phenotype (%)” value [5] was 0%, the “Population Mitochondria Different-Phenotype (%)” value [5] was 5% and the “Population Mitotic Cells (%)” value [5] was 46%. For the same compound, the “Population Normal (%)” value [5] was 96%, the “Population Pyknosed Nuclei (%)” value [5] was 17% and the “Population Tubulin-Different-Phenotype (%)” value [5] was 30%. The “Total Cell Count” value [5] was 179, the “Population Apoptotic (%)” value [6] was 29% and the “Population Fragmented Nuclei (%)” value [6] was 25%. The “Population Healthy Nuclei (%)” value [6] was 54%, the “Population Hoechst High Intensity Objects (%)” value [6] was 7% and the “Population Membrane Permeable-Phenotype (%)” value [6] was 3%. The “Population Mitochondria Different-Phenotype (%)” value [6] was 7%, the “Population Mitotic Cells (%)” value [6] was 70% and the “Population Normal (%)” value [6] was 92%. The “Population Pyknosed Nuclei (%)” value [6] was 20%, the “Population Tubulin-Different-Phenotype (%)” value [6] was 39% and the “Total Cell Count” value [6] was 162. The “Population Apoptotic (%)” value [7] was 63%, the “Population Fragmented Nuclei (%)” value [7] was 13% and the “Population Healthy Nuclei (%)” value [7] was 74%. For the same compound, the “Population Hoechst High Intensity Objects (%)” value [7] was 7%, the “Population Membrane Permeable-Phenotype (%)” value [7] was 0% and the “Population Mitochondria Different-Phenotype (%)” value [7] was 5%. For the same compound, the “Population Mitotic Cells (%)” value [7] was 36%, the “Population Normal (%)” value [7] was 92% and the “Population Pyknosed Nuclei (%)” value [7] was 11%. For the same compound, the “Population Tubulin-Different-Phenotype (%)” value [7] was 31%, the “Total Cell Count” value [7] was 171 and the “Population Apoptotic (%)” value [8] was 50%. For the same compound, the “Population Fragmented Nuclei (%)” value [8] was 36%, the “Population Healthy Nuclei (%)” value [8] was 50% and the “Population Hoechst High Intensity Objects (%)” value [8] was 6%. The “Population Membrane Permeable-Phenotype (%)” value [8] was 5%, the “Population Mitotic Cells (%)” value [8] was 50% and the “Population Normal (%)” value [8] was 93%. The “Population Pyknosed Nuclei (%)” value [8] was 13%, the “Population Tubulin-Different-Phenotype (%)” value [8] was 54% and the “Total Cell Count” value [8] was 159. The “Population Apoptotic (%)” value [9] was 72%, the “Population Fragmented Nuclei (%)” value [9] was 21% and the “Population Healthy Nuclei (%)” value [9] was 65%. The “Population Hoechst High Intensity Objects (%)” value [9] was 5%, the “Population Membrane Permeable-Phenotype (%)” value [9] was 0% and the “Population Mitochondria Different-Phenotype (%)” value [9] was 7%. For the same compound, the “Population Mitotic Cells (%)” value [9] was 27%, the “Population Normal (%)” value [9] was 94% and the “Population Pyknosed Nuclei (%)” value [9] was 12%. For the same compound, the “Population Tubulin-Different-Phenotype (%)” value [9] was 26%, the “Total Cell Count” value [9] was 186 and the “Population Apoptotic (%)” value [10] was 51%. The “Population Fragmented Nuclei (%)” value [10] was 30%, the “Population Healthy Nuclei (%)” value [10] was 50% and the “Population Hoechst High Intensity Objects (%)” value [10] was 2%. For the same compound, the “Population Membrane Permeable-Phenotype (%)” value [10] was 3%, the “Population Mitochondria Different-Phenotype (%)” value [10] was 6% and the “Population Mitotic Cells (%)” value [10] was 48%. For the same compound, the “Population Normal (%)” value [10] was 97%, the “Population Pyknosed Nuclei (%)” value [10] was 18% and the “Population Tubulin-Different-Phenotype (%)” value [10] was 39%. For the same compound, the “Total Cell Count” value [10] was 169, the “Population Apoptotic (%)” value [11] was 46% and the “Population Fragmented Nuclei (%)” value [11] was 16%. For the same compound, the “Population Healthy Nuclei (%)” value [11] was 68%, the “Population Hoechst High Intensity Objects (%)” value [11] was 9% and the “Population Membrane Permeable-Phenotype (%)” value [11] was 0%. The “Population Mitochondria Different-Phenotype (%)” value [11] was 4%, the “Population Mitotic Cells (%)” value [11] was 53% and the “Population Normal (%)” value [11] was 90%. The “Population Pyknosed Nuclei (%)” value [11] was 15%, the “Population Tubulin-Different-Phenotype (%)” value [11] was 35% and the “Total Cell Count” value [11] was 185. The “Population Apoptotic (%)” value [12] was 55%, the “Population Fragmented Nuclei (%)” value [12] was 36% and the “Population Healthy Nuclei (%)” value [12] was 52%. For the same compound, the “Population Hoechst High Intensity Objects (%)” value [12] was 5%, the “Population Membrane Permeable-Phenotype (%)” value [12] was 7% and the “Population Mitochondria Different-Phenotype (%)” value [12] was 8%. For the same compound, the “Population Mitotic Cells (%)” value [12] was 44%, the “Population Normal (%)” value [12] was 94% and the “Population Pyknosed Nuclei (%)” value [12] was 11%. The “Population Tubulin-Different-Phenotype (%)” value [12] was 54% and the “Total Cell Count” value [12] was 166.
